Scp1 inh – Scp-1 phosphatase inhibitors, primary screen, biochemical, colorimetric, uHTS. Carboxy-terminal domain RNA polymerase II polypeptide A small phosphatase 1 (Homo …. inhibition, % at 20 µM. AID 493091, 2011. Recombinant Scp1, phosphopeptide, malachite green phosphate absorbance. actives 0.88% (n = 340,000);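 active = inhibition above about 50% at 20 µM, limit read from the data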
Target sequence (Q9GZU7 76-261 limits assumed): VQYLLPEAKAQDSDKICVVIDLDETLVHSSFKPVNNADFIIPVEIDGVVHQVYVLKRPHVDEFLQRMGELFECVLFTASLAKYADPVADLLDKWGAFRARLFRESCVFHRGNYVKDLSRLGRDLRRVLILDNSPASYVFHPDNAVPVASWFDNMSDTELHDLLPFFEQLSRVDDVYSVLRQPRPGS
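Incubation: 45 min enzyme reaction at room temperature / System: truncated SCP-1 phosphatase (76-261aa) / Reagent: Phospho 17-mer peptide substrate / Buffer or medium: Acidic Tris acetate buffer with magnesium and detergent / Signal: absorbance at 630 nm / Doses: one concentration, 20 µM, with 1.0% DMSO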
DNMT1 block – human DNMT1 methyltransferase inhibitors, primary screen, biochemical, molecular beacon, fluorescence, HinP1I cleavage, uHTS | inhibition (reported as % activation of signal), % at 10 µM | actives 0.83% (n = 360,000) | AID 588458, 2011 | DNA (cytosine-5)-methyltransferase 1 (Homo sapiens), P26358; in the data active = inhibition above about 50%
STEP block – STEP phosphatase inhibitors, primary screen, biochemical, fluorescence intensity, uHTS. recombinant STEP, OMFP fluorogenic substrate. AID 588621, 2011. Tyrosine-protein phosphatase non-receptor type 5 (Homo sapiens), P54829. inhibition, % at 20 µM. actives 0.25% (n = 360,000);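 active = inhibition at 20 µM, scaled per plate between control wells, above about 37%, limit read from the data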
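Assay system: isolated STEP enzyme / Timing: 20 min at room temperature, dark / Doses: 20 µM, 1% DMSO / Technique: fluorescence intensity, excitation 480 nm, emission 540 nm / Reagent: fluorogenic phosphatase substrate OMFP at 25 µM final / Measure: percent inhibition scaled to no-enzyme and uninhibited-enzyme controls, plate-pattern corrected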
CSN deneddyl inh – inhibitors of CSN-mediated cullin deneddylation, primary screen, biochemical, fluorescence polarization, uHTS. inhibition, % at 12.5 µM. COP9 signalosome complex subunit 5 (Homo sapiens), Q92905. actives 0.38% (n = 360,000). Purified CSN, SCF-Nedd8-OG deneddylation;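 active = pattern-corrected inhibition above about 35%, with an unprinted fluorescence ratio check between 0.5 and 1.5, limit read from the data, passing the limit was not always enough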
Target sequence (Q92905 whole entry, looked up, one chain of several): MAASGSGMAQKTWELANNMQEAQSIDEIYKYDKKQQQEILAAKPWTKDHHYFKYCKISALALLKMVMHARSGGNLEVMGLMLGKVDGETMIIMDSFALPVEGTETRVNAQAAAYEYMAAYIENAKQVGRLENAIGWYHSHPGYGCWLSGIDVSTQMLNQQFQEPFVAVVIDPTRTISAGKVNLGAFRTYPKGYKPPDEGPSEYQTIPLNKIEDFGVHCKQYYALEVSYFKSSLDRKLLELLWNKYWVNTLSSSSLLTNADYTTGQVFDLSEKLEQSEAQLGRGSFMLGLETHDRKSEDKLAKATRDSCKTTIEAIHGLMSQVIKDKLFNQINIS
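Test system: purified human Csn5 enzyme expressed in HEK293T cells. Amount: 0.24 nM enzyme. Reagent: SCFSkp2-Nedd8OG substrate at 10 nM final. Schedule: 90 min incubation of compound, enzyme and substrate at room temperature. Detection: fluorescence polarization. Read-out: % inhibition of substrate cleavage by Csn5.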
LMPTP block – LMPTP phosphatase inhibitors, primary screen, biochemical, fluorescence intensity, uHTS. recombinant LMPTP-A, OMFP fluorogenic substrate. inhibition, % at 20 µM. actives 0.22% (n = 360,000). AID 651560, 2012;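 active = compounds that cut the enzyme signal by at least half of the control window in the single-dose screen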
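Assay system: LMPTP-A enzyme. Input: 0.625 nM LMPTP-A final. Probe or stimulus: 400 µM OMFP. Compound dosing: single 20 µM dose. Schedule: 50 min dark incubation at room temperature. Detection: fluorescence intensity of OMFP turnover product. Read-out: percent inhibition versus substrate-only and uninhibited controls. Benchmarks: no-enzyme low control, uninhibited high control.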
SUMO1-SIM PPI – modulators of SUMO1 protein-protein interactions, primary screen, biochemical, uHTS | Small ubiquitin-related modifier 1 (Homo sapiens), P63165 | inhibition, % at 20 µM | SUMO1 binding to a labelled peptide, TR-FRET, 1 h | actives 0.33% (n = 360,000); in the data active = inhibition above about 37%
DNMT1 interf DR – spectral interference with molecular beacon fluorescence, dose response, artefact control for DNMT1 inhibitor project, biochemical, fluorescent molecular beacon | shares compounds with DNMT1 block | spectral interference counter-screen | IC50, µM | 200 tested, under 10 active | AID 602382, 2012; call rule not given here
DNMT1 confirm – DNMT1 methyltransferase inhibitor retest, confirmation, biochemical, molecular beacon, fluorescence, single concentration | shares compounds with DNMT1 block | DNMT1 molecular beacon HinP1I cleavage | inhibition, % at 10 µM | actives 8% (n = 2,300) | AID 602385, 2012;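 active = average inhibition of at least 30% in the single-concentration confirmation test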
DNMT1 interf – counter-screen for DNMT1 inhibitors: spectral interference; shares compounds with DNMT1 block; DNMT1 molecular beacon spectral interference counterscreen, fluorescence 485/520; activation (fluorescence interference), % at 10 µM; actives 1% (n = 2,300); AID 602387;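 active = activation of at least 30% at 10 µM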;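 also: DNMT1 catalytic domain with a HinP1I cleavage step and a FAM/dabcyl DNA beacon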
Hits are given with their value; n = inactive; x = no result given. Most compounds without a hit are left out; they make up all but 1.9% or so of the library.

SMILES	Scp1 inh	DNMT1 block	STEP block	CSN deneddyl inh	LMPTP block	SUMO1-SIM PPI	DNMT1 confirm	DNMT1 interf	others
O=C(N/N=C/c1cn(Cc2cccc(F)c2)c2ccccc12)c1cc(O)cc(O)c1	76.8	93.1	98.1	n	n	52.7	120.8	n	DNMT1 interf DR=n
CCc1nnc2n1N=C(c1ccc(-c3cc(Cl)ccc3Cl)o1)CS2	n	66.0	n	n	n	n	n	n
O=C(COC(=O)c1ccc(Br)o1)Nc1ncc([N+](=O)[O-])s1	n	71.2	n	n	n	n	n	n
COCCn1c(SCC(=O)Nc2sc(C)c(C)c2C#N)nnc1-c1ccc(OC)cc1	n	n	n	n	n	n	x	x
Cn1c(N)c(C(=O)CSc2nc3ccccc3[nH]2)c(=O)n(C)c1=O	n	n	n	n	n	n	x	x
O=C(Nc1ccccc1)Nc1nnc(SCc2ccc(Cl)cc2)s1	n	n	n	n	n	n	x	x
CCC(=O)N1N=C(c2c(-c3ccccc3)c3cc(Cl)ccc3[nH]c2=O)CC1c1ccco1 (stereo not drawn)	n	52	n	n	n	n	n	n
COc1cccc(NS(=O)(=O)c2ccc3c(c2)C2C=CCC2C(c2ccc(C(=O)O)cc2)N3)c1 (stereo not drawn)	n	89.7	n	n	n	44.0	n	n	DNMT1 interf DR=n
C=CCSC1=N/C(=C\c2cc(OC)c3c(c2)OCO3)C(=O)S1	n	74	n	n	n	n	n	n
Cc1cc(C)n(CCN(C)C(=O)c2cc(COc3c(F)cccc3F)on2)n1	n	51	n	n	n	n	n	n
CC(C)c1onc(C(=O)NC(C)c2ccccc2)c1[N+](=O)[O-] (stereo not drawn)	n	92	n	n	n	n	n	n
COc1ccc2c(CC(=O)OCC(=O)Nc3cccc(C)c3)coc2c1	n	50	n	n	n	n	n	n
CCOc1ccc(NC(=O)CCS(=O)(=O)c2ccc(Br)cc2)cc1	n	83.5	n	n	n	48.0	n	n
COc1ccc(/C=N/Nc2cc(N3CCCC3)nc(N3CCCC3)n2)cc1	n	58	n	n	n	n	n	n
O=C(O)C1CCN(C(=O)c2ccc3c(c2)OCO3)CC1	n	n	n	n	n	n	x	x
Cc1cc(OCC(=O)NCC(c2ccc(F)cc2)N2CCOCC2)ccc1Cl (stereo not drawn)	n	n	n	n	n	n	x	x
CCCCCCCCCC(=O)OCC(O)CO (stereo not drawn)	n	n	n	n	n	n	x	x
CCCCc1nc2sc3c(SCC(=O)NCc4ccco4)ncnc3c2c2c1CCC2	n	78	n	n	n	n	n	n
CN(CC(=O)Nc1cccc(F)c1)C(=O)c1cc(-c2ccco2)nc2ccccc12	82.6	86.6	n	54.5	n	n	n	n
CC(=O)Oc1c(/C=C(\C#N)C(N)=O)[nH]c2ccccc12	n	n	n	n	n	n	x	x
c1cc2ccc3ccc(-n4cnnn4)c4ccc(c1)c2c34	n	60	n	n	n	n	n	n
Cc1cc(C(=O)Nc2ccc(S(=O)(=O)N3CCOCC3)cc2)c(C)o1	n	n	n	n	n	n	x	x
CC(C)c1nnc(NC(=O)C2CCCN2C(=O)Nc2cccc(Cl)c2)s1 (stereo not drawn)	n	n	n	n	n	n	x	x
CCOC(=O)N(C)c1c(CC)nc2c(OCc3ccccc3C)cccn12	x	n	n	n	n	n	x	x
O=[N+]([O-])c1ccc(-c2nn(-c3ccccc3)cc2/C=N/n2c(-c3ccncc3)n[nH]c2=S)cc1	n	56.8	n	n	n	n	n	n
CCOc1ccc(S(=O)(=O)N(CC)CC(=O)NC2CCS(=O)(=O)C2)cc1 (stereo not drawn)	n	n	n	n	n	n	x	x
Cc1ccc(NC(=O)CN(C)S(=O)(=O)c2ccc3c(c2)n(C)c(=O)c(=O)n3C)c(C)c1	n	n	n	n	n	n	x	x
CC(C)C(CCNC(=O)CC(Cc1ccccc1)c1ccco1)c1ccco1 (stereo not drawn)	n	61	n	n	n	n	n	n
Cc1cc2nc(C3CCCCC3)c(Cc3cccc(Cl)c3)n2c(C)c1Br	x	x	x	n	n	n	x	x
Cc1cccc(NC(=O)c2nc[nH]c2C(=O)NCCCNC(=O)c2[nH]cnc2C(=O)Nc2cccc(C)c2)c1	n	73	n	n	n	n	n	n

From PubChem
